Assay results collected from several papers.
Each line is one published result; the experiments were not run side by side. Values after ≈ are worked out from the molar mass of the structure shown.

| Compound | tested on | assay | system | conditions | measurement | value |
| --- | --- | --- | --- | --- | --- | --- |
| O=C(NC(=S)Nc1ccccc1O)c1ccco1 | Leishmania major | parasite growth, resazurin |  | promastigote | IC50 | 6.08 µM |
| CN[C@H](CC(C)C)C(=O)N[C@H]1C(=O)N[C@@H](CC(N)=O)C(=O)N[C@H]2C(=O)N[C@H]3C(=O)N[C@H](C(=O)N[C@H](C(=O)O)c4cc(O)cc(O)c4-c4cc3ccc4O)[C@H](O)c3ccc(c(Cl)c3)Oc3cc2cc(c3O[C@@H]2O[C@H](CO)[C@@H](O)[C@H](O)[C@H]2O[C@H]2C[C@](C)(N)[C@H](O)[C@H](C)O2)Oc2ccc(cc2Cl)[C@H]1O | Enterococcus faecalis | microbial growth | ATCC29212 |  | MIC | 2 µM (≈ 2.9 µg/mL) |
| O=C(NC(=S)Nc1nccs1)c1ccco1 | Leishmania major | parasite growth, resazurin |  | promastigote | IC50 | 12.9 µM |
| COc1ccc(COC[C@@](O)(CNCc2ccccc2)[C@@H]2CC[C@@H](C)C[C@H]2OCc2ccc(OC)cc2)cc1 | HeLa | cell growth or viability, MTT |  | 10 µM, 72 h | inhibition | 93.8% |
| CN[C@@H]1[C@@H](O[C@H]2O[C@H](CO)[C@@H](N)[C@H](O)[C@H]2O)OC2C[C@@H](N)[C@@H](O[C@H]3[C@H](O)[C@@H](O)[C@H](N)C[C@@H]3N)OC2[C@@H]1O (stereo partly shown) | Vibrio alginolyticus | microbial growth |  | 24 h | MIC | > 40 µM |
| O=C(NC(=S)Nc1cccc(O)c1)c1cccs1 | Leishmania major | parasite growth, resazurin |  | promastigote | IC50 | 0.29 µM |
| Cc1cc(NC(=O)C=Cc2ccccc2)cc(-c2ccnc(N3CCC(CO)CC3)c2)c1 | HeLa | cell growth or viability, MTT |  | 5 µM | inhibition | 81.8% |
| C[C@@H]1CC[C@@H]([C@](C)(O)CNCc2ccc(F)cc2)[C@H](OCc2ccccc2)C1 | HeLa | cell growth or viability, MTT |  | 30 µM, 72 h | inhibition | 60.1% |
| C=CC(=O)NC1CCN(c2ncc3ncnc(Nc4ccc(Oc5ccc6c(c5)ncn6C)c(C)c4)c3n2)CC1 | SNU-216 | cell growth or viability |  |  | EC50 | 10.2 nM |
| C=C(COCc1ccc(F)cc1)[C@@H]1CC[C@@H](C)C[C@H]1OCc1ccc(F)cc1 | HeLa | cell growth or viability, MTT |  | 30 µM, 72 h | inhibition | 61.5% |
| O=C(N[C@H](CO)[C@H](O)c1ccc([N+](=O)[O-])cc1)C(Cl)Cl | Vibrio alginolyticus | microbial growth |  | 24 h | MIC | 1.25 to 2.5 µM (≈ 0.404 to 0.808 µg/mL) |
| Cc1nc(NC(=S)NCc2ccco2)nc(-c2ccccc2)c1C(=O)N1CCC(C(=O)O)CC1 | Leishmania major | parasite growth, resazurin |  | promastigote | IC50 | 0.18 µM |
| C[C@@H]1CC[C@@H]([C@@](O)(CNCc2ccccc2)COCc2ccccc2)[C@H](OCc2ccccc2)C1 | HeLa | cell growth or viability, MTT |  | 30 µM, 72 h | inhibition | 98.2% |
